Test results as given in ChEMBL document CHEMBL2034945, “Bioactive quassinoids from the seeds of Brucea javanica” (J Nat Prod, 2012).

Legend:
Type in all cases: functional, cell-based
SK-OV-3 = assay: Cytotoxicity against human SKOV3 cells by MTT assay
Method in brief: (§1)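 Colorimetric MTT assay on human cancer lines: HCT-8 colon, HepG2 hepatoma, BGC-823 gastric, A549 lung epithelial and SKOV3 ovarian. Paclitaxel was the positive control. IC50 was reported.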

A549 = assay: Cytotoxicity against human A549 cells by MTT assay; method in brief: as §1
BGC-823 = assay: Cytotoxicity against human BGC823 cells by MTT assay; method in brief: as §1
HCT-8 = assay: Cytotoxicity against human HCT8 cells by MTT assay; method in brief: as §1
HepG2 = assay: Cytotoxicity against human HepG2 cells by MTT assay; method in brief: as §1
[1] = Antiinflammatory activity in rat polymorphonuclear leukocytes assessed as inhibition of LPS-stimulated nitric oxide production after 20 mins by Griess method
Method in brief: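 Rat polymorphonuclear leukocytes were stimulated with LPS, and nitric oxide in the culture supernatant was measured by Griess reaction. Supernatant or sodium nitrite standard was mixed 1:1 with Griess reagent (0.1% N-(1-naphthyl)ethylenediamine dihydrochloride plus 1% sulfanilamide in 5% phosphoric acid, combined within 1 h of preparation). After 20 min at room temperature, absorbance was read at 540 nm. Dexamethasone was the positive control. IC50 was reported.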

Compound	IC50 (SK-OV-3) [µM]	IC50 (A549) [µM]	IC50 (BGC-823) [µM]	IC50 (HCT-8) [µM]	IC50 (HepG2) [µM]	IC50 [1] [µM]
COC(=O)[C@@H](C)[C@@H]1C[C@H]2OC(=O)[C@H](OC(=O)C=C(C)C)[C@H]3[C@]4(C(=O)OC)OC[C@]23[C@H]([C@@H](O)[C@@H]4O)[C@@]1(C)CC(=O)O	> 10	> 10	> 10	> 10	> 10	
CC1=CC(=O)[C@@H](O)[C@]2(C)[C@H]3[C@@H](O)[C@H](O)[C@]4(C)OC[C@@]35[C@@H](C[C@@H]12)OC(=O)[C@H](O)[C@]54O [BRUCEINE D]	0.76	3.9	1.2	2	1.2	
COC(=O)[C@@]12OC[C@]34[C@H]([C@@H](O)[C@@H]1O)[C@@]1(C)C=C(O[C@@H]5O[C@H](CO)[C@@H](O)[C@H](O)[C@H]5O)C(=O)[C@@H](C)[C@@H]1C[C@H]3OC(=O)[C@H](OC(=O)C=C(C)C)[C@@H]24 [BRUCEOSIDE A]	> 10	> 10	> 10	> 10	> 10	
COC(=O)[C@@]12OC[C@]34[C@H]([C@@H](O)[C@@H]1O)[C@@](C)(CC(=O)O)[C@H](C(C)=O)C[C@H]3OC(=O)[C@H](OC(=O)C=C(C)C)[C@@H]24 [BRUCEANIC ACID E]	> 10	> 10	> 10	> 10	> 10	
CC1=CC(=O)[C@@H](O)[C@]2(C)[C@H]3[C@@H](O)[C@H](O)[C@@]4(CO)OC[C@@]35[C@@H](C[C@@H]12)OC(=O)[C@H](O)[C@]54O [BRUCEINE H]	0.33	9.3	2.1	1.3	2.8	
COC(=O)[C@@]12OC[C@]34[C@H]([C@@H](O)[C@@H]1O)[C@@](C)(CC(=O)O)[C@H]([C@@H](C)C(=O)O)C[C@H]3OC(=O)[C@H](OC(=O)C=C(C)C)[C@@H]24 [JAVANIC ACID A]	> 10	> 10	> 10	> 10	> 10	
COC(=O)[C@@]12OC[C@]34[C@H]([C@@H](O)[C@@H]1O)[C@@]1(C)C[C@H](O)C(=O)[C@@H](C)[C@@H]1C[C@H]3OC(=O)[C@H](OC(=O)C=C(C)C)[C@@H]24 [JAVANICOLIDE H]	0.23	0.95	0.52	> 10	> 10	
CC(=O)[C@@H]1C[C@H]2OC(=O)[C@H](OC(=O)C=C(C)C)[C@H]3[C@]4(C(=O)O)OC[C@]23[C@H]([C@@H](O)[C@@H]4O)[C@@]1(C)CC(=O)O [BRUCEANIC ACID F]	> 10	> 10	> 10	> 10	> 10	
C[C@@H]1C[C@H]2[C@@H]3CCC4=CC(=O)C=C[C@]4(C)[C@@]3(F)[C@@H](O)C[C@]2(C)[C@@]1(O)C(=O)CO [DEXAMETHASONE]						0.0023
COC(=O)[C@]12OC[C@@]34[C@H](C[C@H]5[C@H](C)C(=O)C(O[C@@H]6O[C@H](CO)[C@@H](O)[C@H](O)[C@H]6O)=C[C@]5(C)[C@H]3[C@@H](O)[C@@H]1O)OC(=O)[C@H](OC(=O)/C=C(\C)C(C)C)[C@@H]24 [BRUCEANTINOSIDE A]	> 10	> 10	> 10	> 10	> 10	
COC(=O)C[C@]1(C)[C@H]2[C@@H](O)[C@H](O)[C@@]3(C(=O)OC)OC[C@@]24[C@@H](C[C@H]1C(C)=O)OC(=O)[C@H](OC(=O)C=C(C)C)[C@@H]34 [BRUCEANIC ACID E METHYL ESTER]	> 10	> 10	> 10	> 10	> 10	
CC(=O)O[C@H]1C(=O)[C@@]2(C)[C@H]([C@H](OC(=O)c3ccccc3)[C@]3(O)C[C@H](OC(=O)[C@H](O)[C@@H](NC(=O)c4ccccc4)c4ccccc4)C(C)=C1C3(C)C)[C@]1(OC(C)=O)CO[C@@H]1C[C@@H]2O [PACLITAXEL]	< 0.0001					
COC(=O)[C@@]12OC[C@@]34[C@@H](CC5=C(C)C(=O)C(O)=C[C@]5(C)[C@H]3[C@@H](O)[C@@H]1O)OC(=O)[C@H](OC(=O)C=C(C)C)[C@@H]24 [DEHYDROBRUSATOL]	2.5	7.3	4.8	> 10	3.3	
CC1=C[C@H](O)[C@@H](O)[C@]2(C)[C@H]3[C@@H](O)[C@H](O)[C@@]4(C)OC[C@@]35[C@@H](C[C@@H]12)OC(=O)[C@H](O)[C@]54O [BRUCEINE E]	2.2	> 10	2.2	6.7	2.9	5
COC(=O)[C@@]12OC[C@]34[C@H]([C@@H](O)[C@@H]1O)[C@@]1(C)CC(=O)[C@H](O)[C@@H](C)[C@@H]1C[C@H]3OC(=O)[C@H](OC(=O)C=C(C)C)[C@@H]24 [JAVANICOLIDE E]	1.49	6.36	1.43	> 10	> 10	
COC(=O)[C@@]12OC[C@]34[C@H]([C@@H](O)[C@@H]1O)[C@@]1(C)CC(=O)C(O)=C(C)[C@@H]1C[C@H]3OC(=O)[C@H](OC(C)=O)[C@@H]24 [BRUCEINE B]	0.12	1.3	0.81	2	0.81	1.9
